For experiment [1], the target named is Pyruvate kinase PKLR (Homo sapiens) (UniProt P30613). Briefly: Activation of PKR assessed as pyruvate formation by fluorescent pyruvate kinase-lactate dehydrogenase coupled assay relative to control. Also noted: concentration or dose not given beside the values.
The target of experiment [2] is T1, Pyruvate kinase PKM (Homo sapiens, UniProt P14618). As to the kind of experiment: Activation of PKM1 assessed as pyruvate formation by fluorescent pyruvate kinase-lactate dehydrogenase coupled assay.
For experiment [3], the target named is Pyruvate kinase PKLR (Homo sapiens) (UniProt P30613). Briefly: Activation of PKL assessed as ATP product formation by luminescent pyruvate kinase-luciferase coupled assay relative to control. Also noted: concentration or dose not given beside the values. The method, boiled down: (§1)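 Luciferase-coupled ATP production assay run as for PKM2: imidazole pH 7.2 buffer with KCl, MgCl2, Tween 20 and BSA, 0.1 mM ADP, 0.5 mM PEP, 1 h at r.t., Kinase-Glo luminescence. Enzyme final concentrations were PKM1 1 nM, PKL 0.1 nM, PKR 0.1 nM. % activation normalized to DMSO (neutral) and no-enzyme controls.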

The target of experiment [4] is T1, Pyruvate kinase PKM. As to the kind of experiment: Activation of PKM2 assessed as ATP product formation at 57 uM by luminescent pyruvate kinase-luciferase coupled assay relative to fructose-1,6-bis-phosphate. A digest of the protocol:
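Recombinant human PKM2 (0.1 nM final) in 50 mM imidazole pH 7.2, 50 mM KCl, 7 mM MgCl2, 0.01% Tween 20, 0.05% BSA; 0.1 mM ADP, 0.5 mM PEP; 1 h at r.t., then Kinase-Glo luciferase read of ATP formed. Activation % = (c−n)/(n−i)×100 against DMSO and no-enzyme controls; 100% ≈ 2-fold over basal signal. Max response taken at 57 μM; three separate experiments.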

In experiment [5] the target is Pyruvate kinase PKLR (Homo sapiens) (UniProt P30613). Briefly: Activation of PKR assessed as ATP product formation by luminescent pyruvate kinase-luciferase coupled assay relative to control. Also noted: concentration or dose not given beside the values. A digest of the protocol:
as §1

Experiment [6] has the same target. Briefly: Activation of PKL assessed as pyruvate formation by fluorescent pyruvate kinase-lactate dehydrogenase coupled assay relative to control. Also noted: concentration or dose not given beside the values.
The target of experiment [7] is T1, Pyruvate kinase PKM. As to the kind of experiment: Activation of PKM1 assessed as ATP product formation by luminescent pyruvate kinase-luciferase coupled assay. A digest of the protocol:
as §1

Here are results for 24 compounds from ChEMBL document CHEMBL1156261, “Evaluation of substituted N,N'-diarylsulfonamides as activators of the tumor cell specific M2 isoform of pyruvate kinase” (J Med Chem, 2010).

Calls of active or inactive are those of the source. No rule for the calls is given here. Some results are limits rather than exact numbers.

T1 sequence (P14618 2-531 limits assumed): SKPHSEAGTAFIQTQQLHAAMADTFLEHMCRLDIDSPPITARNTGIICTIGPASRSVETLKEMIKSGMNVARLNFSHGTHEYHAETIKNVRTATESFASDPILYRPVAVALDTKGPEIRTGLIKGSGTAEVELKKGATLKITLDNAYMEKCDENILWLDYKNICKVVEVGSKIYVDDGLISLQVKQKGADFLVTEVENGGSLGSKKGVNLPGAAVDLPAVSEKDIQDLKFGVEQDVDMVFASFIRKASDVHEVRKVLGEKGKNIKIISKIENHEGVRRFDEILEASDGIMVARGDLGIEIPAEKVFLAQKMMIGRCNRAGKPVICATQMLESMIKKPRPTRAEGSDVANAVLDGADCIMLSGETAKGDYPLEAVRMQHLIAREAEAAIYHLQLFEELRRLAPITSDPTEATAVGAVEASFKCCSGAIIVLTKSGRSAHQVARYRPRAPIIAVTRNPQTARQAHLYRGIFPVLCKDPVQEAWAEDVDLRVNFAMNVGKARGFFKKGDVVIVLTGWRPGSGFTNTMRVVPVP
Chain of Pyruvate kinase PKLR (Homo sapiens) (P30613 whole entry, looked up): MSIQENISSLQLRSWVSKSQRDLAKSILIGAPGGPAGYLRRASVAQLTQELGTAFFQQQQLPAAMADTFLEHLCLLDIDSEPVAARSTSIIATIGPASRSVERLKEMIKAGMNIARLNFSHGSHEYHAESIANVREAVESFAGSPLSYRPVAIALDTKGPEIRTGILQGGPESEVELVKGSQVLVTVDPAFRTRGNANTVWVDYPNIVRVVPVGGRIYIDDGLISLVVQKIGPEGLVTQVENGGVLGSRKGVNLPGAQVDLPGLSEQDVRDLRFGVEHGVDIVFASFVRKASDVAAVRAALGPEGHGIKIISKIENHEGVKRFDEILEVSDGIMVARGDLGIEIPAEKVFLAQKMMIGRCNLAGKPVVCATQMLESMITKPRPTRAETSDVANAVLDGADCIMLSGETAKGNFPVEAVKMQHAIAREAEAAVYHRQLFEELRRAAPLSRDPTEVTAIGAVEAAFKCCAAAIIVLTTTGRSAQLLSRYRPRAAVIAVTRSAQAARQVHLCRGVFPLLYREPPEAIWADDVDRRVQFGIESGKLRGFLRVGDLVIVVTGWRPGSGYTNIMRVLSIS

`O=S(=O)(c1ccc2c(c1)OCO2)N1CCN(S(=O)(=O)c2c(F)cccc2F)CC1`: the Activity was less than 30% in experiment [1]; less than 30% in experiment [3]; 61% at Pyruvate kinase PKM [4]; less than 30% in experiment [5]; less than 30% in experiment [6]. Moreover, the outcome on Pyruvate kinase PKM [2] and at Pyruvate kinase PKM [7] was inactive.

As for `O=S(=O)(c1cccc(C(F)(F)F)c1)N1CCN(S(=O)(=O)c2ccc3c(c2)OCCO3)CC1`, the Activity is less than 30% in experiment [1]; less than 30% in experiment [3]; 39.3% on Pyruvate kinase PKM [4]; less than 30% in experiment [5]; less than 30% in experiment [6]. Further, the outcome at Pyruvate kinase PKM [2] and on Pyruvate kinase PKM [7] was inactive.

Turning to `O=S(=O)(c1ccc2c(c1)OCCO2)C1CCN(S(=O)(=O)c2c(F)cccc2F)CC1`, the Activity is less than 30% in experiment [1]; less than 30% in experiment [3]; 110% on Pyruvate kinase PKM [4]; less than 30% in experiment [5]; less than 30% in experiment [6]. Besides, the result on Pyruvate kinase PKM [2] and at Pyruvate kinase PKM [7] was inactive.

Regarding `O=S(=O)(c1ccc2c(c1)OCCO2)N1CCN(S(=O)(=O)c2cc(F)c(F)cc2F)CC1`, the Activity in experiment [1] was less than 30%; in experiment [3] it was less than 30%; at Pyruvate kinase PKM [4], 105%; in experiment [5], less than 30%; in experiment [6] it was less than 30%. Moreover, the result at Pyruvate kinase PKM [2] and on Pyruvate kinase PKM [7] was inactive.

Regarding `O=S(=O)(N[C@H]1CC[C@H](NS(=O)(=O)c2c(F)cccc2F)CC1)c1ccc2c(c1)OCCO2`, the Activity in experiment [1] is less than 30%; in experiment [3] it was less than 30%; on Pyruvate kinase PKM [4] it was 90.8%; in experiment [5], less than 30%; in experiment [6] it was less than 30%. The result on Pyruvate kinase PKM [2] and at Pyruvate kinase PKM [7] was inactive.

With `O=S(=O)(c1c(F)cccc1F)C1CCN(S(=O)(=O)c2ccc3c(c2)OCCO3)CC1`, the Activity in experiment [1] is less than 30%; in experiment [3], less than 30%; on Pyruvate kinase PKM [4] it was 104%; in experiment [5], less than 30%; in experiment [6], less than 30%. Also, the result at Pyruvate kinase PKM [2] and at Pyruvate kinase PKM [7] was inactive.

With `O=S(=O)(c1ccc2c(c1)OCCO2)N1CCN(S(=O)(=O)c2ccccn2)CC1`, the Activity is less than 30% in experiment [1]; less than 30% in experiment [3]; 103% on Pyruvate kinase PKM [4]; less than 30% in experiment [5]; less than 30% in experiment [6]. Also, the result on Pyruvate kinase PKM [2] and at Pyruvate kinase PKM [7] was inactive.

`O=S(=O)(c1ccc(Cl)cc1)N1CCN(S(=O)(=O)c2ccc3c(c2)OCCO3)CC1`: the Activity in experiment [1], in experiment [3], in experiment [5] and in experiment [6] was less than 30% each time. Besides, the outcome at Pyruvate kinase PKM [2] and at Pyruvate kinase PKM [7] was inactive.

Regarding `COc1cc(F)c(S(=O)(=O)N2CCN(S(=O)(=O)c3ccc4c(c3)OCCO4)CC2)c(F)c1`, the Activity in experiment [1] is less than 30%; in experiment [3] it was less than 30%; at Pyruvate kinase PKM [4], 91.8%; in experiment [5] it was less than 30%; in experiment [6] it was less than 30%. For the same compound, the result at Pyruvate kinase PKM [2] and on Pyruvate kinase PKM [7] was inactive.

With `C[C@@H]1CN(S(=O)(=O)c2c(F)cccc2F)CCN1S(=O)(=O)c1ccc2c(c1)OCCO2`, the Activity was less than 30% in experiment [1]; less than 30% in experiment [3]; 98.8% on Pyruvate kinase PKM [4]; less than 30% in experiment [5]; less than 30% in experiment [6]. The result on Pyruvate kinase PKM [2] and on Pyruvate kinase PKM [7] was inactive.

`Cn1ccc2cc(S(=O)(=O)N3CCN(S(=O)(=O)c4c(F)cccc4F)CC3)ccc21`: the Activity was less than 30% in experiment [1]; less than 30% in experiment [3]; 91.1% on Pyruvate kinase PKM [4]; less than 30% in experiment [5]; less than 30% in experiment [6]. In addition, the result at Pyruvate kinase PKM [2] and at Pyruvate kinase PKM [7] was inactive.

Turning to `O=S(=O)(c1ccc(F)cc1)N1CCN(S(=O)(=O)c2ccc3c(c2)OCCO3)CC1`, the Activity in experiment [1], in experiment [3], in experiment [5] and in experiment [6] was less than 30% throughout. In addition, the outcome on Pyruvate kinase PKM [2] and on Pyruvate kinase PKM [7] was inactive.

As to `O=C1CN(S(=O)(=O)c2ccc3c(c2)OCCO3)CCN1S(=O)(=O)c1c(F)cccc1F`, the Activity was less than 30% in experiment [1]; less than 30% in experiment [3]; 96.9% at Pyruvate kinase PKM [4]; less than 30% in experiment [5]; less than 30% in experiment [6]. Besides, the outcome at Pyruvate kinase PKM [2] and at Pyruvate kinase PKM [7] was inactive.

In the case of `O=S(=O)(NCCCCNS(=O)(=O)c1c(F)cccc1F)c1ccc2c(c1)OCCO2`, the Activity in experiment [1] was less than 30%; in experiment [3] it was less than 30%; at Pyruvate kinase PKM [4], 113%; in experiment [5] it was less than 30%; in experiment [6], less than 30%. Also, the outcome at Pyruvate kinase PKM [2] and on Pyruvate kinase PKM [7] was inactive.

Consider `N#Cc1ccc(S(=O)(=O)N2CCN(S(=O)(=O)c3ccc4c(c3)OCCO4)CC2)cc1`, for which the Activity is less than 30% in experiment [1]; less than 30% in experiment [3]; 44.1% at Pyruvate kinase PKM [4]; less than 30% in experiment [5]; less than 30% in experiment [6]. The outcome on Pyruvate kinase PKM [2] and at Pyruvate kinase PKM [7] was inactive.

In the case of `O=S(=O)(c1ccc2c(c1)OCCO2)N1CCN(S(=O)(=O)c2c(F)ccc(O)c2F)CC1`, the Activity in experiment [1] was less than 30%; in experiment [3], less than 30%; at Pyruvate kinase PKM [4] it was 95.3%; in experiment [5], less than 30%; in experiment [6], less than 30%. For the same compound, the result on Pyruvate kinase PKM [2] and on Pyruvate kinase PKM [7] was inactive.

For `O=S(=O)(c1c(F)cccc1F)N1CCN(S(=O)(=O)c2c(F)cccc2F)CC1`, the Activity in experiment [1] is less than 30%; in experiment [3], less than 30%; on Pyruvate kinase PKM [4], 74.3%; in experiment [5], less than 30%; in experiment [6], less than 30%. Besides, the result at Pyruvate kinase PKM [2] and on Pyruvate kinase PKM [7] was inactive.

With `COc1ccc(S(=O)(=O)N2CCN(S(=O)(=O)c3ccc(OC)cc3)CC2)cc1`, the Activity in experiment [1] is less than 30%; in experiment [3], less than 30%; at Pyruvate kinase PKM [4], 87.6%; in experiment [5], less than 30%; in experiment [6], less than 30%. Moreover, the outcome at Pyruvate kinase PKM [2] and at Pyruvate kinase PKM [7] was inactive.

As to `O=S(=O)(c1ccc2ccccc2c1)N1CCN(S(=O)(=O)c2c(F)cccc2F)CC1`, the Activity in experiment [1] was less than 30%; in experiment [3], less than 30%; on Pyruvate kinase PKM [4], 138%; in experiment [5] it was less than 30%; in experiment [6], less than 30%. Moreover, the outcome at Pyruvate kinase PKM [2] and at Pyruvate kinase PKM [7] was inactive.

Turning to `O=S(=O)(c1cccc(F)c1)N1CCN(S(=O)(=O)c2ccc3c(c2)OCCO3)CC1`, the Activity in experiment [1] was less than 30%; in experiment [3], less than 30%; on Pyruvate kinase PKM [4], 107%; in experiment [5] it was less than 30%; in experiment [6] it was less than 30%. Besides, the outcome on Pyruvate kinase PKM [2] and at Pyruvate kinase PKM [7] was inactive.

Take `O=S(=O)(c1ccc2c(c1)OCCO2)N1CCN(S(=O)(=O)c2ccccc2F)CC1`: the Activity in experiment [1] was less than 30%; in experiment [3] it was less than 30%; on Pyruvate kinase PKM [4] it was 114%; in experiment [5], less than 30%; in experiment [6] it was less than 30%. The result at Pyruvate kinase PKM [2] and on Pyruvate kinase PKM [7] was inactive.

As for `O=S(=O)(NCCCCCNS(=O)(=O)c1c(F)cccc1F)c1ccc2c(c1)OCCO2`, the Activity is less than 30% in experiment [1]; less than 30% in experiment [3]; 114% on Pyruvate kinase PKM [4]; less than 30% in experiment [5]; less than 30% in experiment [6]. The outcome on Pyruvate kinase PKM [2] and on Pyruvate kinase PKM [7] was inactive.

Regarding `O=C1CN(S(=O)(=O)c2c(F)cccc2F)CCN1S(=O)(=O)c1ccc2c(c1)OCCO2`, the Activity is less than 30% in experiment [1]; less than 30% in experiment [3]; 105% at Pyruvate kinase PKM [4]; less than 30% in experiment [5]; less than 30% in experiment [6]. In addition, the outcome at Pyruvate kinase PKM [2] and on Pyruvate kinase PKM [7] was inactive.

For `O=S(=O)(c1ccc2c(c1)OCCCO2)N1CCN(S(=O)(=O)c2c(F)cccc2F)CC1`, the Activity was less than 30% in experiment [1]; less than 30% in experiment [3]; 100% on Pyruvate kinase PKM [4]; less than 30% in experiment [5]; less than 30% in experiment [6]. Further, the result at Pyruvate kinase PKM [2] and on Pyruvate kinase PKM [7] was inactive.
